Test results as given in paper PMC4431946 (Journal of the American Chemical Society, 2015).
Where two headings read alike, the source gives them in different places.

Legend:
rat nNOS [1] = target: T1, rat nNOS (Rattus norvegicus, UniProt P29476); test: Irreversible inhibition kinetics; assay type: biochemical; conditions: for time-dependent inactivation of nNOS: result in words
nNOS = nNOS (Rattus norvegicus, UniProt P29476); test: LC/MS of amino acid metabolites after inactivation of nNOS by 1; assay type: biochemical; conditions: 56 µM of 1, 37 °C, 3 h
rat nNOS [2] = target: T1, rat nNOS; conditions: result in words; reported earlier; cited from earlier work
rat nNOS [3] = target: T1, rat nNOS; test: Hemoglobin NO generation assay; assay type: biochemical
ferric nNOS = ferric nNOS (Rattus norvegicus, UniProt P29476); test: Spectral titration of ferric nNOS-H4B; assay type: binding
Summary of the method: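 Ferric full-length rat nNOS-H4B, 5 µM, in 50 mM HEPES pH 7.5 with 100 mM NaCl, titrated by 1–2 µL additions of test compound. Difference spectra recorded from 350–550 nm. Peak (~455 nm) minus trough (400 nm) absorbance plotted against ligand concentration.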

ferrous nNOS = ferrous nNOS (Rattus norvegicus, UniProt P29476); test: Spectral titration of dithionite-reduced; assay type: binding
Summary of the method: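 Full-length rat nNOS-H4B reduced with dithionite and desalted under anaerobic conditions in a glovebox. Degassed 50 mM HEPES pH 7.5 with 100 mM NaCl; compound stocks made in degassed buffer. Test compound added in 1–2 µL portions from 1, 5 and 20 mM stocks, totalling <2% of volume. Double-beam scans from 350–600 nm, repeated until stable. Peak (~455 nm) minus trough (410 nm) absorbance fitted with a quadratic function for apparent Ks.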

ferric nNOS, sequence (P29476 whole entry): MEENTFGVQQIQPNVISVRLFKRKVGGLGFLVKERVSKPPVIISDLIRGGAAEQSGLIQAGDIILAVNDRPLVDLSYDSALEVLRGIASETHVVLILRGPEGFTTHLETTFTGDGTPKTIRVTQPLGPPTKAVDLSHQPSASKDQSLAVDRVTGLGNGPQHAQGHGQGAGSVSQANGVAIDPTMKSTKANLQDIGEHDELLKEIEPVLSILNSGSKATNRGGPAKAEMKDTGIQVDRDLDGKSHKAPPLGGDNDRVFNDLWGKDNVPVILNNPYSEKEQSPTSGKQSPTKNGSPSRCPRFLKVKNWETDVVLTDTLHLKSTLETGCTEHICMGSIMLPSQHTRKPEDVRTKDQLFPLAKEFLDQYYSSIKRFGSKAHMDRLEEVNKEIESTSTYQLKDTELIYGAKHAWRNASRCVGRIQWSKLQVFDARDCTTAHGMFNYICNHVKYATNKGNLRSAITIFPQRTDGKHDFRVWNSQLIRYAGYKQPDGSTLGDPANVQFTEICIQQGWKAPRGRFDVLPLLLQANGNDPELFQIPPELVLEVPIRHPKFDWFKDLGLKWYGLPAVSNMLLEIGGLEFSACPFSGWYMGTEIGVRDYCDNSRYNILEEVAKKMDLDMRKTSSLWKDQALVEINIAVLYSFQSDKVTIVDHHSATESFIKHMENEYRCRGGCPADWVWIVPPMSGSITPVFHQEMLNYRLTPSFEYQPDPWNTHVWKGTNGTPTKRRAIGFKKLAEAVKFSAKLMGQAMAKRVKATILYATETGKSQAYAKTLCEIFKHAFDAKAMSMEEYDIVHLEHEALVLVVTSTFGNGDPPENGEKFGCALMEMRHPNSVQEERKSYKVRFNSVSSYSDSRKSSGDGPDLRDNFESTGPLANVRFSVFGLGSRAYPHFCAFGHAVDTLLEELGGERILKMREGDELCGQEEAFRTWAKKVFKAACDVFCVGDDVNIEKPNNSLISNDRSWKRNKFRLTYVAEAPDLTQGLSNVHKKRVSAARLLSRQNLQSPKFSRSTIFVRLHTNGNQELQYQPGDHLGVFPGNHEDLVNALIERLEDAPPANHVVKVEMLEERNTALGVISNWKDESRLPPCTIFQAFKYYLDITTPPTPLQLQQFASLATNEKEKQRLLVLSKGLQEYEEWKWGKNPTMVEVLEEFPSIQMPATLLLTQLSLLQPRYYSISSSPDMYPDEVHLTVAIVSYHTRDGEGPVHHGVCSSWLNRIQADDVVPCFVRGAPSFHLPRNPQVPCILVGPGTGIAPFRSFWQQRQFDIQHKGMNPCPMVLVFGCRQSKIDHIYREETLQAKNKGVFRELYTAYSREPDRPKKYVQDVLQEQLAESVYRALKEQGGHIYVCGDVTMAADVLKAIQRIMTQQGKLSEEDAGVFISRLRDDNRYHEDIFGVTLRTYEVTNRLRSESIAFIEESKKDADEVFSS
ferrous nNOS, sequence (P29476 whole entry): as above

| SMILES | time-dependent inactivation of nNOS (rat nNOS [1]) | IC50 (rat nNOS [3]) | Ki (rat nNOS [3]) | further results |
| --- | --- | --- | --- | --- |
| CSCC(=N)NCCC[C@H](N)C(=O)O [compound 1, (S)-2-Amino-5-(2-(methylthio)acetimidamido)pentanoic acid] | inactivator of nNOS | – | – | amount of 2 produced from the inactivation of nNOS by 1 (nNOS): Approximately 0.53 µM; time-dependent inactivation of nNOS (rat nNOS [2]): time-dependent irreversible inhibitor of nNOS |
| C[S+]([O-])CC(=N)NCCC[C@H](N)C(=O)O (stereo partly drawn) [compound 2, (2S)-2-Amino-5-(2-(methylsulfinyl)acetimidamido)pentanoic acid] | neither showed time-dependent inactivation | 461 ± 20 µM | 53 ± 2.4 µM | – |
| CS(=O)(=O)CC(=N)NCCC[C@H](N)C(=O)O [compound 3, (S)-2-Amino-5-(2-(methylsulfonyl)acetimidamido)pentanoic acid] | neither showed time-dependent inactivation | 507 ± 49 µM | 58.3 ± 5.6 µM | – |
| N=C(C=O)NCCC[C@H](N)C(=O)O [compound 4, (S)-2-Amino-5-(2-oxoacetimidamido)pentanoic acid] | neither was a time-dependent inhibitor | 199 ± 7.1 µM | 22.9 ± 0.82 µM | – |
| N=C(CO)NCCC[C@H](N)C(=O)O [compound 5, (S)-2-Amino-5-(2-hydroxyacetimidamido)pentanoic acid] | neither was a time-dependent inhibitor | 13 ± 0.67 µM | 1.5 ± 0.08 µM | – |
| N=C(CS)NCCC[C@H](N)C(=O)O [compound 6, (S)-2-Amino-5-(2-mercaptoacetimidamido)pentanoic acid] | time- and concentration-dependent inactivator | 3.64 ± 0.15 µM | 0.42 ± 0.017 µM | Ki (rat nNOS [1]): 2.9 ± 0.2 µM; kinact (rat nNOS [1]): 0.000767 s⁻¹; kinact/KI (rat nNOS [1]): 267 M⁻¹ s⁻¹; inactivation rate (kinact) relative to 1 (rat nNOS [1]; 6 versus 1): about half the inactivation rate; Kd (ferric nNOS): 1.8 ± 0.1 µM; heme ligand type from difference spectra (ferric nNOS; ferric nNOS-H4B): type-II ligand; Kd (ferrous nNOS): 1.6 ± 0.3 µM; heme ligand type from difference spectra (ferrous nNOS; dithionite-reduced nNOS-H4B): still a type-II ligand |
